Data set [1] in a line: Partition coefficient (logP). Type of data set: physicochemical. Conditions: octanol/water.
For data set [2], the target named is T1, Epoxide hydrolase 1 (Rattus norvegicus) (UniProt P07687).
T1 sequence (whole entry): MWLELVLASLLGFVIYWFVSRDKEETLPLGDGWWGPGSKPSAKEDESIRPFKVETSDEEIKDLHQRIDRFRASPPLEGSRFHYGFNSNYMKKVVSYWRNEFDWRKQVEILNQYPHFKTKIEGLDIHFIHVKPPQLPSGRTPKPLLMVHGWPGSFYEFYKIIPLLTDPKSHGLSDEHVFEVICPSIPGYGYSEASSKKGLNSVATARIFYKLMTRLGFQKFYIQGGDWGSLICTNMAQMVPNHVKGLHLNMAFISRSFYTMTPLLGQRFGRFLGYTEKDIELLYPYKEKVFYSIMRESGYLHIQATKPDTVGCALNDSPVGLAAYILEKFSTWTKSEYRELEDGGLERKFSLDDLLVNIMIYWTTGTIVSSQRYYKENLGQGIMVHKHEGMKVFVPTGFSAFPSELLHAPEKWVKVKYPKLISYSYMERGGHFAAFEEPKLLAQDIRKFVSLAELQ
The data set can be described thus: (§1) Enhancement of epoxide hydrolase activity. Summed up:
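Microsomes from untreated rats with a concentration series of N-1-substituted imidazoles added from aqueous solution. Styrene oxide hydrolysis in 0.25 M Tris-Cl pH 8.7, 0.03% Tween-80, 10 min, duplicate tubes, no-tissue blanks. E100 is the concentration giving 100% enhancement, read from the linear concentration-effect range using at least three concentrations on each side. Mean ± SD over individual rats.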

The species entered for data set [3] is Rattus norvegicus. The data set can be described thus: Maximum enhancement of styrene oxide hydrolase activity was reported at compound concentration of 5e-2M.
Data set [4] has as its target T1, Epoxide hydrolase 1 (Rattus norvegicus). The data set can be described thus: Enhanced styrene oxide hydrolase activity pH 8.7. Type of data set: functional. The essentials: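 Imidazoles were added from aqueous solution, with diluted HCl or solvent in reference tubes, and incubated 10 min at 37 °C. Hexane stopped the reaction; tubes were run in duplicate. E100 (the concentration giving a 100% rise) came from the linear concentration-effect plot; mean ± SD over n rats.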

The species entered for data set [5] is Rattus norvegicus. Nature of the data set: Enhancement of styrene hydrolase activity was determined in male wistar rat hepatic microsomes given to 3-methylcholanthrene treated rats. Conditions: Liver. The essentials: (§2)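 Male Wistar rats were pretreated ip with 3-methylcholanthrene 40 mg/kg daily for 3 days; washed liver microsomes were then prepared. Reported as activity ratio ± SD, n = 3-4 or individual.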

The species named for data set [6] is Rattus norvegicus. Nature of the data set: Enhancement of styrene hydrolase activity was determined in male wistar rat hepatic microsomes given to phenobarbital treated rats. Conditions: Liver. The essentials: (§3)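 Rats were given phenobarbital 80 mg/kg ip daily for 3 days before washed hepatic microsomes were prepared. Ratio of activity with vs without derivative, from 3-4 rats or individual values.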

Data set [7] is filed under the species Rattus norvegicus. The data set can be described thus: Enhancement of styrene hydrolase activity was determined in male wistar rat hepatic microsomes given to untreated rats. Conditions: Liver. The essentials: (§4)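 Hepatic microsomes (washed) from untreated male Wistar rats (200 ± 20 g). Incubation: 0.25 M Tris-Cl pH 8.7, 0.03% Tween-80, 0.1-0.2 mg protein, 37 °C, 10 min, stopped with hexanes, duplicate tubes. Enhancement is the activity ratio with/without derivative, mean ± SD of 3-4 rats.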

The species entered for data set [8] is Rattus norvegicus. Nature of the data set: Enhancement of styrene hydrolase activity was determined in male wistar rat hepatic microsomes given to phenobarbital treated rats. Conditions: Liver. Summed up:
as §3

The species named for data set [9] is Rattus norvegicus. Nature of the data set: Enhancement of styrene hydrolase activity was determined in male wistar rat hepatic microsomes given to untreated rats. Particulars: Liver. Summed up: as §4
Data set [10] is filed under the species Rattus norvegicus. Nature of the data set: Enhancement of styrene hydrolase activity was determined in male wistar rat hepatic microsomes given to 3-methylcholanthrene treated rats. Conditions: Liver. Summed up:
as §2

In data set [11] the target is T1, Epoxide hydrolase 1 (Rattus norvegicus). Described as §1. Summed up: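 Microsomes from untreated rats, or rats given PB 80 mg/kg or 3MC 40 mg/kg ip daily for 3 days; 0.1-0.2 mg protein, 0.25 M Tris-Cl pH 8.7, 0.03% Tween-80. Value is the ratio of activity with to without derivative; mean ± SD, 3-4 rats.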
The source holds these as a separate data set.

The species named for data set [12] is Rattus norvegicus. Nature of the data set: Maximum enhancement of styrene oxide hydrolase activity was reported at compound concentration of 1e-3 M.
Data set [13] is filed under the species Rattus norvegicus. Nature of the data set: Maximum enhancement of styrene oxide hydrolase activity was reported at compound concentration of 1e-4M. Summed up:
(§5)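 Washed liver microsomes from untreated male Wistar rats (200 ± 20 g), stored at -20 °C. Tubes (0.145 mL) held 0.25 M Tris-Cl pH 8.7, 0.03% Tween-80, 0.1-0.2 mg microsomal protein and ¹⁴C-styrene oxide. Imidazoles were added from aqueous solution, in duplicate tubes at each concentration. Incubation was 10 min at 37 °C, stopped with hexanes. Maximum enhancement is the highest activity ratio (with/without additive) observed; mean ± SD over individual rats.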

The species entered for data set [14] is Rattus norvegicus. Nature of the data set: Maximum enhancement of styrene oxide hydrolase activity was reported at compound concentration of 5e-4 M. Summed up: as §5
Data set [15] is filed under the species Rattus norvegicus. The data set can be described thus: Maximum enhancement of styrene oxide hydrolase activity was reported at compound concentration of 5e-3 M.
The species named for data set [16] is Rattus norvegicus. The data set can be described thus: Maximum enhancement of styrene oxide hydrolase activity was reported at compound concentration of 1e-1M.
For data set [17], the species on record is Rattus norvegicus. Nature of the data set: Maximum enhancement of styrene oxide hydrolase activity was reported at compound concentration of 1e-2M.

As a reminder, the logP is a log measure of how a compound divides between an organic and an aqueous phase.

Turning to `CCn1ccnc1`, the logP in data set [1] (read-out: logP) was determined as 0.81. The Log 1/E100 in data set [2] was 2.55. For the same compound, in the data set listed under Rattus norvegicus [3], the Max enhancement was determined as 4.6. In [4], the E100 was found to be 2800 µM.
For the compound `c1ccc(-c2ncc[nH]2)cc1`, the Enhancement came out at 2.09 in the data set filed under Rattus norvegicus [5], 1.99 in the data set listed under Rattus norvegicus [6] and 2 in the data set listed under Rattus norvegicus [7].
As to `c1ccc(C2NCCN2)cc1`, the Enhancement in the data set listed under Rattus norvegicus [8] was found to be 1.11; in the data set filed under Rattus norvegicus [9] it was 1.19; in the data set filed under Rattus norvegicus [10] it was 1.15.
As for `c1ccc(-c2c[nH]cn2)cc1`, the Enhancement in the data set filed under Rattus norvegicus [5] was 2.61; in the data set filed under Rattus norvegicus [6] it was 2.45; in the data set listed under Rattus norvegicus [7], 2.3.
Regarding `O=[N+]([O-])c1ccc(-n2ccnc2)cc1`, the log partition coefficient (logP) in data set [1] (read-out: logP) was determined as 1.19. Moreover, the Log 1/E100 in data set [11] came out at 2.4. Besides, in the data set filed under Rattus norvegicus [12], the Max enhancement stood at 1.3. The E100 in data set [4] was determined as 3900 µM.
On to `Oc1ccc(-n2ccnc2)cc1`, for which the logP in [1] (read-out: logP) is 0.94. The Log 1/E100 in data set [11] is 3.62. The Max enhancement in the data set filed under Rattus norvegicus [12] worked out at 3.8. Further, the E100 in data set [4] is 240 µM.
In turn, `Clc1ccccc1C(c1ccccc1)(c1ccccc1)n1ccnc1` [CLOTRIMAZOLE] returned a logP in [1] of 6.14. Besides, the Log 1/E100 in [2] came to 5.21. Besides, the Max enhancement in the data set filed under Rattus norvegicus [13] worked out at 5.4. In data set [4], the E100 was found to be 6.2 µM.
Regarding `Clc1ccc(COC(Cn2ccnc2)c2ccc(Cl)cc2Cl)c(Cl)c1` (centres undefined) [MICONAZOLE], the logP in data set [1] (read-out: logP) came out at 5.84. Besides, the Log 1/E100 in data set [11] is 4.08. For the same compound, the Max enhancement in the data set listed under Rattus norvegicus [14] stood at 3.1. Moreover, the E100 in [4] came to 84 µM.
Regarding `c1ccc(Cn2ccnc2)cc1` [BENZYLIMIDAZOLE], in data set [1] (read-out: logP), the logP came out at 2.01. Moreover, in [11], the Log 1/E100 came out at 3.64. Also, in the data set filed under Rattus norvegicus [15], the Max enhancement came to 5.7. Besides, the E100 in data set [4] came out at 230 µM.
As to `c1c[nH]cn1` [IMIDAZOLE], the logP in data set [1] (read-out: logP) is -0.42. Also, the Log 1/E100 in data set [2] amounted to 2.05. The Max enhancement in the data set filed under Rattus norvegicus [16] was 5.1. Moreover, the E100 in [4] was determined as 8800 µM.
Turning to `CC(=O)N1CCN(c2ccc(OCC3COC(Cn4ccnc4)(c4ccc(Cl)cc4Cl)O3)cc2)CC1` (centres undefined), in the data set filed under Rattus norvegicus [12], the Max enhancement came out at 3.3. Also, in [4], the E100 was determined as 54 µM.
For the compound `Cn1ccnc1` [1-METHYLIMIDAZOLE], in [1] (read-out: logP), the logP was 0.28. In addition, the Log 1/E100 in data set [11] is 1.94. Also, in the data set filed under Rattus norvegicus [3], the Max enhancement is 3.9. Besides, the E100 in [4] is 12000 µM.
Regarding `Fc1ccc(-n2ccnc2)cc1`, the logP in [1] (read-out: logP) came out at 1.67. For the same compound, the Log 1/E100 in data set [11] is 3.26. Moreover, the Max enhancement in the data set filed under Rattus norvegicus [15] amounted to 4.4. In addition, the E100 in [4] worked out at 550 µM.
As for `c1ccc(-n2ccnc2)cc1`, the logP in [1] (read-out: logP) is 1.48. The Log 1/E100 in [11] worked out at 3.48. Moreover, the Enhancement in the data set filed under Rattus norvegicus [8] was 3.15; in the data set filed under Rattus norvegicus [9], 3.34; in the data set listed under Rattus norvegicus [10] it was 3.75. For the same compound, in the data set listed under Rattus norvegicus [17], the Max enhancement came out at 4.7. Also, in [4], the E100 was 330 µM.
